Assay results from paper PMC7993229 (Oncoimmunology, 2021).

Assays:
[1] = first-in-human clinical study; cited from earlier work
[2] = Pharmacokinetic parameters of MF-766 in mice; details: female, C57/B6, mouse, in vivo, po
CT26 tumors [3] = test: CT26 syngeneic tumor model efficacy study; format: in vivo, BALB/c mouse
Outline: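 Female BALB/cAnN mice (6–8 weeks) received 0.5 × 10^6 CT26 cells s.c. in the lower right flank. Dosing began at a mean tumor volume of 100 mm3 (75–125). Test compound 30 mg/kg (10% Tween 80) or vehicle was given orally QDx21; anti-PD-1 or isotype was given 10 mg/kg i.p. Q4Dx4. Volume = 0.5 × L × W², followed 60 days. RTV and TGI (%) were calculated; n = 9–12; one-way ANOVA vs vehicle/isotype.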

EMT6 tumors [4] = test: EMT6 syngeneic tumor model efficacy study; format: in vivo, BALB/c mouse; details: MF-766 30 mpk
Outline: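 EMT6 cells (0.5 × 10^6) were implanted s.c. in the right flank of female BALB/cAnN mice aged 6–8 weeks. Treatment started at a mean tumor volume of 100 mm3 (75–125). Test compound 30 mg/kg in 10% Tween 80 was dosed orally QDx28; anti-PD-1 10 mg/kg i.p. Q4Dx4. Tumor volume = 0.5 × L × W². Relative tumor volume and TGI (%) were derived vs control; n = 9–12; one-way ANOVA vs vehicle/isotype.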

Human NK cells = test: Natural killer cell activation; format: cell-based
[5] = system: PGE2-induced MDSCs / autologous CD8+ T cells; test: Suppressive myeloid cell and T-cell co-culture assay; format: cell-based, human; details: 1:4 ratio, anti-CD3/CD28 beads, vs DMSO control; MF-766 10, 1, 0.1, 0.01 μM
human CD8+ T cells = test: MF-766 and pembrolizumab combination in human CD8+ T cells; format: cell-based; details: for CD8+ T cell viability: Fig S2B
Outline: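 CD8+ T cells were purified from frozen healthy-donor PBMCs and seeded at 1 × 10^5 cells/well in RPMI-1640 with 10% heat-inactivated FBS and 2 mM L-glutamine. Test compound was titrated from 3 µM in 3-fold steps ± PGE2 (10 nM), with pembrolizumab or human IgG4 isotype at 20 µg/mL. Cells were activated with anti-CD3/CD28 beads plus 100 U/mL IL-2 for 24 h at 37°C; IFN-γ was read by Meso Scale Discovery.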

THP-1 cells = test: THP-1 LPS-stimulated TNF-α assay; format: cell-based, human; details: 1 h pretreatment, 1 μg/mL LPS + PGE2
Outline: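 THP-1 monocytes were preincubated 1 h with graded test compound concentrations. They were then stimulated with 1 μg/mL LPS, with or without 0.33 μM PGE2, for 18 h. Cells were centrifuged and TNF-α in the supernatant was quantified by Meso Scale Discovery.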

[6] = system: healthy human whole blood; test: Ex vivo whole blood LPS-stimulated TNF-α assay; format: cell-based; details: 1 μg/mL LPS + PGE2
Outline: (§1)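 Blood was collected in sodium heparin. Healthy-donor blood was used fresh on assay day; CRC patient blood was drawn 1 day before and shipped overnight. Samples were pretreated 1 h with test compound, then stimulated with 1 μg/mL LPS (final) ± 0.037 μM PGE2 for 18 h. After centrifugation, TNF-α in the supernatant was measured by Meso Scale Discovery.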

CRC patient blood = test: Ex vivo whole blood LPS-stimulated TNF-α assay; format: cell-based, human; details: 1 μg/mL LPS + PGE2
Outline: as §1

[7] = system: bone marrow-derived dendritic cells (BMDCs); test: Dendritic cell activation; format: cell-based, C57/BL6 mice; details: mouse BMDCs
Outline: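 Bone marrow flushed from C57BL/6 femurs was cultured 6 days in RPMI with 20 ng/mL mouse GM-CSF and 20 ng/mL mouse IL-4 to give immature DCs. Cells were pretreated 1 h with test compound, then given 1 μg/mL LPS ± 0.037 μM PGE2 for 18 h. Supernatant TNF-α was read with a Meso Scale Discovery mouse panel.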

[8] = system: human monocyte-derived DCs; test: Dendritic cell activation; format: cell-based
Outline: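 Commercially sourced human dendritic cells were pretreated 1 h with test compound. They were then stimulated with 1 μg/mL LPS with or without 0.037 μM PGE2 for 18 h. TNF-α in the medium was quantified with a Meso Scale Discovery human pro-inflammatory panel.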

[9] = system: human primary tumor histoculture; test: Human tumor histoculture; format: cell-based; details: histoculture system
Outline: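 Tumor tissue was trimmed of fat, cut into ~400 µm slices and cultured at the air–liquid interface (37°C, 5% CO2) in DMEM with 10% FBS and penicillin/streptomycin. Slices were stimulated with 50 ng/mL anti-human CD3 plus test compound or DMSO for 48 h. IFN-γ, IL-2 and TNF-α were measured by Meso Scale Discovery and expressed as fold change vs DMSO (mean ± S.E.M, n = 8).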

CT26 tumors [10] = test: Flow cytometry of immune infiltrates in CT26 tumors; format: in vivo, mouse
Outline: (§2)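 Mice bearing 100 mm3 tumors were dosed as in the efficacy schedule, and tumors were harvested on day 8. Tumors were weighed, enzymatically dissociated and filtered (70 µm). Then 2–3 million cells were stained with fixable viability dye, Fc-blocked 10 min on ice and surface-stained 30 min on ice. Populations were gated within viable CD45+ singlets (NK CD3−CD335+CD49b+; gMDSC CD11b+Ly6G+; macrophages; DCs) and reported as % CD45+ and cells/mg tumor; n = 9–10.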

EMT6 tumors [11] = test: Flow cytometry of immune infiltrates in EMT6 tumors; format: in vivo, mouse; details: EMT6, single-agent treatment
Outline: as §2

[12] = rat AIA model; cited from earlier work
primary tumor digests = test: Anti-CD3-stimulated primary tumor digest culture; format: cell-based, human; details: without PGE2 spike
Outline: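 Cells were plated at 0.1 × 10^6/well, from four donors, and cultured 48 h. IFN-γ and TNF-α in supernatants were read on a Meso Scale Discovery platform; technical-replicate means were taken per donor.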

Q: Which tolerability [1] does the source give for `C[C@H](NC(=O)c1c(C(F)F)nn(C)c1Oc1cccc(C(F)(F)F)c1)c1ccc(C(=O)O)cc1` [E-7046] here?
A: well tolerated

Q: Which results are given for `O=C(O)c1ccc(C2(NC(=O)c3cccc4ccn(Cc5ccc(C(F)(F)F)cc5)c34)CC2)cc1` [MF-766, 4-[1-[([1-[4-(trifluoromethyl)benzyl]-1H-indol-7-yl]carbonyl)amino]cyclopropyl]be nzoic acid]?
A: AUC(0-t) ([2]; 30 mg/kg): 57.5 ± 10.8 µM·h; Cmax ([2]; 30 mg/kg): 15 ± 4.37 µM; Tmax ([2]; 30 mg/kg): 30 min; AUC(0-t) ([2]; 100 mg/kg): 255 ± 97.3 µM·h; Cmax ([2]; 100 mg/kg): 24.1 ± 6.01 µM; Tmax ([2]; 100 mg/kg): 30 min; tumor progression on monotherapy (CT26 tumors [3]; MF-766 30 mpk monotherapy): all tumors progressed; tumor volume reduction (CT26 tumors [3]; compared to vehicle/isotype treated group, MF-766 30 mpk, muDX400 10 mpk): 49%; single-agent activity (EMT6 tumors [4]): did not show single-agent activity; reversal of PGE2-suppressed IFN-γ secretion (Human NK cells; 1 h pretreatment, 50 ng/mL IL-2 ± PGE2 overnight): reversed by pretreatment with MF-766 in a dose-dependent manner; NK cell viability (Human NK cells; conditions of Figure 2b (Fig S2A)): not affected; reversal of MDSC/PGE2 suppression of IFN-γ release from CD8+ T cells [5]: reversed by MF-766 in a dose-dependent manner; CD8+ T cell viability (human CD8+ T cells): Neither PGE2 nor MF-766 addition affected; reversal of PGE2-mediated inhibition of IFN-γ production (human CD8+ T cells; PGE2 10 nM, anti-CD3/CD28 beads, 24 hours, MF-766 alone): reversed PGE2-mediated inhibition of IFN-γ production; reversal of PGE2-decreased LPS-stimulated TNF-α production (THP-1 cells): fully reversed; reversal of PGE2 suppression of LPS-stimulated TNF-α production [6]: partially reversed; restoration of PGE2-suppressed TNF-α production (CRC patient blood): partially restored; restoration of PGE2-suppressed TNF-α production ([7]; 1 μg/mL LPS + PGE2): fully restored; restoration of PGE2-suppressed TNF-α production ([8]; 1 μg/mL LPS + PGE2): fully restored; anti-CD3–stimulated IFN-γ, IL-2, and TNF-α secretion [9]: increase; MHCII high/low macrophage ratio (CT26 tumors [10]; CT26): increased; NK cells, percentage in CD45+ fraction and absolute number per mg tumor (CT26 tumors [10]; CT26, D8): significantly enriched; CD3+ T cells, frequency of CD45+ cells and absolute numbers in the tumor (CT26 tumors [10]; CT26, D8, primarily CD8+ T cells, not CD4+): significant enrichment; absolute numbers of tumor-infiltrating CD45+ leukocytes per mg tumor (CT26 tumors [10]; CT26, D8 post-therapy): significantly increased; CD8+ DCs (CT26 tumors [10]; CT26, single-agent treatment): remarkable increase; CT26 tumor weight (CT26 tumors [10]; day 8, difference did not reach statistical significance): trend toward reduction in size; CD8+ or NK cell infiltration into tumors (EMT6 tumors [11]): did not significantly increase; percentage of gMDSCs (EMT6 tumors [11]; absolute numbers per mg not significant): significantly decreased; potency compared to other COX-2 inhibitors, including celecoxib and MF-tricyclic [12]: greater than 200 fold

Q: With `CCCCC[C@H](O)/C=C/[C@H]1[C@H](O)CC(=O)[C@@H]1C/C=C\CCCC(=O)O` [PGE2, Prostaglandin E2, reference compound] as the compound, how does the “CD8+ T cell viability” value (human CD8+ T cells) read?
A: Neither PGE2 nor MF-766 addition affected

Q: What about the “suppression of TNF-α production” value ([7]; compared to LPS alone) of the same compound?
A: ~ 30%

Q: What about the “suppression of TNF-α production” value ([8]; compared to LPS alone) of the same compound?
A: ~ 30%

Q: With “pembrolizumab: humanized monoclonal immunoglobulin (Ig)G4 antibody against PD-1” as the compound, how does the “IFN-γ and TNF-α secretion” value (primary tumor digests) read?
A: enhanced
